Data reported in ChEMBL document CHEMBL1136766, “Design, synthesis, and biological evaluation of new inhibitors of the endocannabinoid uptake: comparison with effects on fatty acid amidohydrolase” (J Med Chem, 2003).

Assays:
[1] = target: T1, Fatty-acid amide hydrolase 1 (Rattus norvegicus) (UniProt P97612); assay: Inhibition of fatty acid amide hydrolase (FAAH) in rat brain homogenates; assay type: tissue-based
T1 sequence (whole entry): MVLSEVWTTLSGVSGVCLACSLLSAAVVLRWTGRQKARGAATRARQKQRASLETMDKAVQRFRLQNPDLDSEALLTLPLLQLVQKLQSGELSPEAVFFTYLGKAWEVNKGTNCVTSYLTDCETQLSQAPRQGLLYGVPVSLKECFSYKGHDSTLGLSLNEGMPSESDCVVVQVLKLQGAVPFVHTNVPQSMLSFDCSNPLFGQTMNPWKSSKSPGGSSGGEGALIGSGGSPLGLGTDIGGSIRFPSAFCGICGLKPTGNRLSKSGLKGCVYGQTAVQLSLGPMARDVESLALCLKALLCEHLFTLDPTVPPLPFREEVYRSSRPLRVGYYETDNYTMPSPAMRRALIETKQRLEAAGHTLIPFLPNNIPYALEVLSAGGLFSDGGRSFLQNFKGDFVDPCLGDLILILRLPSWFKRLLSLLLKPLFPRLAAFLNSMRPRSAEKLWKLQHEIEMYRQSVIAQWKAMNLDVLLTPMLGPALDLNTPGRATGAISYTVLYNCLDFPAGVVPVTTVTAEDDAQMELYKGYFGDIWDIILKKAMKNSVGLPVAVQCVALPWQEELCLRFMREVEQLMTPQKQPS
Procedure, shortened: (§1)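 Rat brain homogenate without cerebellum, in 10 mM Tris-HCl/1 mM EDTA pH 7.6, incubated 10 min at 37 °C with compound (ethanol carrier). Substrate: anandamide 2 µM final with trace [3H]anandamide labelled in the ethanolamine, plus BSA. Stopped on ice with chloroform/methanol; [3H]ethanolamine in the aqueous phase counted. Eight concentrations from 0.5 to 100 µM, at least three experiments.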

Cannabinoid receptor 2 = Cannabinoid receptor 2 (Homo sapiens, UniProt P34972); assay: Binding affinity against G protein coupled human Cannabinoid receptor 2 using [3H]CP-55940 in HEK293 EBNA transfected cells; assay type: cell-based
Procedure, shortened: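 Incubated 90 min at 30 °C with 0.3 nM [3H]CP55940 plus competitor. Filtered and counted by scintillation. IC50 from curve fit, Ki by Cheng-Prusoff. Two to four experiments in triplicate.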

[2] = target: T2, Fatty-acid amide hydrolase 1 (Rattus norvegicus, UniProt P97612); assay: Inhibition of fatty acid amide hydrolase (FAAH) was determined using rat brain homogenates as the enzyme source and [3H]anandamide as substrate; assay type: tissue-based; procedure, shortened: as §1
T2 sequence (P97612 whole entry): T1 sequence (whole entry)

[3] = target: Transient receptor potential cation channel subfamily V member 1 (Rattus norvegicus, UniProt O35433); assay: Binding affinity against vanilloid receptor 1 (VR1) using [3H]RTX in rat spinal cord membranes; assay type: cell membranes, Membrane
Procedure, shortened: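 Rat spinal cord membranes (about 1 mg/mL protein) in HEPES/sucrose buffer pH 7.4 with 0.25 mg/mL BSA. Incubated 60 min at 37 °C with 25 pM [3H]RTX plus competitor; nonspecific binding defined with 1 µM RTX. Stopped on ice, α1-acid glycoprotein added, membranes pelleted and counted. Ki by Cheng-Prusoff. Two to four experiments in triplicate.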

Cannabinoid receptor 1 = Cannabinoid receptor 1 (Rattus norvegicus, UniProt P20272); assay: Binding affinity against G protein coupled Cannabinoid receptor 1 using [3H]WIN-55212-2 in rat cerebellum membranes; assay type: cell membranes, Membrane
Procedure, shortened: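 Rat cerebellum membranes washed in 50 mM Tris-HCl pH 7.4, resuspended at about 2 mg/mL protein. Incubated 90 min at 30 °C with 0.5 nM [3H]WIN55212-2 plus competitor in Tris/EDTA/MgCl2/5 mg/mL BSA buffer. Nonspecific binding defined with 10 µM SR141716A. Bound ligand separated by GF/C filtration and counted by scintillation. IC50 from curve fit, Ki by Cheng-Prusoff. Two to four experiments in triplicate.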

Homo sapiens [4] = species on record: Homo sapiens; assay: Inhibition of [3H]anandamide transport(ANT) in human lymphoma U937 cell; assay type: functional; conditions: U-937
Procedure, shortened: (§2)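 U937 cells (10^6/mL, RPMI 1640) preincubated 10 min at 37 °C with inhibitor, highest concentration tested 50 µM. Then [3H]anandamide 0.45 nM plus cold anandamide (100 nM final) added for 7 min. Stopped by GF/C filtration and washed with Krebs-HEPES; radioactivity counted. Nonspecific uptake measured at 4 °C. IC50 by curve fit; maximum inhibition is the % inhibition at 50 µM.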

Homo sapiens [5] = species on record: Homo sapiens; assay: Maximum Inhibition of anandamide transport(ANT) was determined against human lymphoma U937 cell at a dose of 50 uM; assay type: functional, U-937; procedure, shortened: as §2
[6] = target: T1, Fatty-acid amide hydrolase 1 (Rattus norvegicus); assay: Maximum Inhibition of fatty acid amide hydrolase (FAAH) was determined using rat brain homogenates at 100 uM
Procedure, shortened: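 Rat brain (minus cerebellum) homogenate in 10 mM Tris-HCl, 1 mM EDTA, pH 7.6, incubated 10 min at 37 °C with test agent or ethanol carrier. Substrate: 2 µM final anandamide with trace [3H]anandamide (ethanolamine label), 1% fatty acid free BSA. Stopped on ice plus chloroform/methanol. Aqueous-phase [3H]ethanolamine counted by scintillation. Inhibition read at 100 µM where IC50 fit failed.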

[7] = target: T2, Fatty-acid amide hydrolase 1; assay: Maximum Inhibition of fatty acid amide hydrolase (FAAH) was determined using rat brain homogenates at concentrations ranging from 0.5 to 100 uM; procedure, shortened: as §1

Sequence of Cannabinoid receptor 1 (P20272 whole entry): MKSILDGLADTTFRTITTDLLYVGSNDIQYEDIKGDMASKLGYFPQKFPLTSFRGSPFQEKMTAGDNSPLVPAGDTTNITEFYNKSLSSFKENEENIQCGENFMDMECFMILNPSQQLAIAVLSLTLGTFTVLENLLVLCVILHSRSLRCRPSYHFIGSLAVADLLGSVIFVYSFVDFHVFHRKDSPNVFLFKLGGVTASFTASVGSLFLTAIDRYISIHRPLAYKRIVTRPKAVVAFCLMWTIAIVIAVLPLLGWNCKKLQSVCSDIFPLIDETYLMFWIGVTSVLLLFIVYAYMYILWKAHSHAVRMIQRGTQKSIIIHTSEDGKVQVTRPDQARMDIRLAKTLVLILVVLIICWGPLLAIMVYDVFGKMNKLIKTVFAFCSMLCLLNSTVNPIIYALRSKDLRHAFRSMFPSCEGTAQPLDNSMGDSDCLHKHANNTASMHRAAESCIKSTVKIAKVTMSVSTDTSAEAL
Sequence of Transient receptor potential cation channel subfamily V member 1 (O35433 whole entry): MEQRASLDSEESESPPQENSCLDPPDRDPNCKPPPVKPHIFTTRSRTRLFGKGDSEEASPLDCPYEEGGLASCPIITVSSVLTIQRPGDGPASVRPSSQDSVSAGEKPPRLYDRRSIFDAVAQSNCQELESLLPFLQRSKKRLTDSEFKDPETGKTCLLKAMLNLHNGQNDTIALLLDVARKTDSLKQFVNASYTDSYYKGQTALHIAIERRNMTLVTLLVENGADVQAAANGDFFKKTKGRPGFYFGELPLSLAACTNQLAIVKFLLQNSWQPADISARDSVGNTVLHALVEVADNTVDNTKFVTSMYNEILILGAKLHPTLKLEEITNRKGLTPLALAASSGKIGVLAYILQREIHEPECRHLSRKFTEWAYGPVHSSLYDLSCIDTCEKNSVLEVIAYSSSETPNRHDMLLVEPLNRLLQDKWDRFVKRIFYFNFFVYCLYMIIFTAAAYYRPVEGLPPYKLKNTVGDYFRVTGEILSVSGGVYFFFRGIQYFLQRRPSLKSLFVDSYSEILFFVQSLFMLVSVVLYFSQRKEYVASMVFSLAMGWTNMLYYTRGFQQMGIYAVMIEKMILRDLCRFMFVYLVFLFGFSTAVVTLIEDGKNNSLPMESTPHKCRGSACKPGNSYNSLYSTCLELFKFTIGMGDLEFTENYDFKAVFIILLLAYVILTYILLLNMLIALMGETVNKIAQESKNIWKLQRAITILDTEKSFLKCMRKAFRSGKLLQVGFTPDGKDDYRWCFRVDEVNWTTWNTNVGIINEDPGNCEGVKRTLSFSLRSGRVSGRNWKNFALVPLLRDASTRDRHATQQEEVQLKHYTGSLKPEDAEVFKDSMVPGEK
Sequence of Cannabinoid receptor 2 (P34972 whole entry): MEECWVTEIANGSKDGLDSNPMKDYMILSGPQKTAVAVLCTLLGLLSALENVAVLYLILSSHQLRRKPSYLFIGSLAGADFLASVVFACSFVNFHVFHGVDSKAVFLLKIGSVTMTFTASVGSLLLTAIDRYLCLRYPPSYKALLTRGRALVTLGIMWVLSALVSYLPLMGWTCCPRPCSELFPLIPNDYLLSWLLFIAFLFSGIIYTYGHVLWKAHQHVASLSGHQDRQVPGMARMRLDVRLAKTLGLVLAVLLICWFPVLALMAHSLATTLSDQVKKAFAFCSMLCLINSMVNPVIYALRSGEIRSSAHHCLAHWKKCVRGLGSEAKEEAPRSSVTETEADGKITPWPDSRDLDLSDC

Row | SMILES | Max inhibition [1] | Ki (Cannabinoid receptor 2) | IC50 [2] | Ki [3] | Ki (Cannabinoid receptor 1) | IC50 (Homo sapiens [4]) | Max inhibition (Homo sapiens [5]) | Max inhibition [6] | IC50 [7]
1 | CCCCC/C=C\C/C=C\C/C=C\C/C=C\CCCC(=O)NCc1ccsc1 | 76% | > 1 µM | 12 µM | > 5 µM | > 1 µM | 5 µM | >85% | – | –
2 | CCCCC/C=C\C/C=C\C/C=C\C/C=C\CCCC(=O)NCCc1cccs1 | 100% | > 1 µM | 102 µM | > 5 µM | 3 µM | 19 µM | >85% | – | –
3 | CCCCC/C=C\C/C=C\C/C=C\C/C=C\CCCC(=O)NC(C)Cc1ccsc1 (centres undefined) | 37% | > 1 µM | > 120 µM | < 5 µM | > 1 µM | 21 µM | 78% | – | –
4 | CCCCC/C=C\C/C=C\C/C=C\C/C=C\CCCC(=O)NCc1cccs1 | 100% | > 10 µM | 112 µM | – | – | – | >85% | – | –
5 | CCCCC/C=C\C/C=C\C/C=C\C/C=C\CCCC(=O)NCCc1ccco1 | – | > 1 µM | > 120 µM | > 5 µM | > 5 µM | 12.8 µM | >85% | 38% | –
6 | CCCCC/C=C\C/C=C\C/C=C\C/C=C\CCCC(=O)O[C@@H](C)c1ccco1 | – | > 5 µM | > 120 µM | > 5 µM | > 1 µM | – | 55% | 24% | –
7 | CCCCC/C=C\C/C=C\C/C=C\C/C=C\CCCC(=O)OCCc1ccsc1 | 100% | > 5 µM | 28 µM | > 5 µM | > 1 µM | 26 µM | 75% | – | –
8 | CCCCC/C=C\C/C=C\C/C=C\C/C=C\CCCC(=O)NCCc1ccsc1 | – | > 1 µM | – | < 5 µM | > 1 µM | 1.3 µM | 60% | – | –
9 | CCCCC/C=C\C/C=C\C/C=C\C/C=C\CCCC(=O)N(Cc1cccs1)Cc1cccs1 | – | > 1 µM | – | > 5 µM | > 1 µM | 16 µM | >85% | – | –
10 | CCCCC/C=C\C/C=C\C/C=C\C/C=C\CCCC(=O)OCc1ccco1 | 100% | > 5 µM | 53 µM | – | > 5 µM | – | >85% | – | –
11 | CCCCC/C=C\C/C=C\C/C=C\C/C=C\CCCC(=O)NCc1ccoc1 | 100% | – | 30 µM | – | 4.7 µM | – | >85% | – | –
12 | CCCCC/C=C\C/C=C\C/C=C\C/C=C\CCCC(=O)NCCc1ccoc1 | – | 0.4 µM | – | > 5 µM | > 1 µM | 3.3 µM | >85% | – | –
13 | CCCCC/C=C\C/C=C\C/C=C\C/C=C\CCCC(=O)OCC1CCCO1 (centres undefined) | 23% | > 5 µM | > 120 µM | – | > 5 µM | – | >85% | – | –
14 | CCCCC/C=C\C/C=C\C/C=C\C/C=C\CCCC(=O)NCc1ccco1 | 100% | > 5 µM | 34 µM | – | > 5 µM | – | >85% | – | –
15 | CCCCC/C=C\C/C=C\C/C=C\C/C=C\CCCC(=O)SCc1ccco1 | 36% | > 5 µM | > 120 µM | > 5 µM | > 5 µM | 9 µM | >85% | – | –
16 | CCCCC/C=C\C/C=C\C/C=C\C/C=C\CCCC(=O)OCc1cccs1 | 80% | > 5 µM | 12 µM | – | > 5 µM | – | – | – | –
17 | CCCCC/C=C\C/C=C\C/C=C\C/C=C\CCCC(=O)OCCc1cccs1 | 68% | > 5 µM | 24 µM | > 5 µM | > 1 µM | 12 µM | >85% | – | –
18 | CCCCC/C=C\C/C=C\C/C=C\C/C=C\CCCC(=O)Nc1ccc(O)cc1 | 100% | – | 3.7 µM | – | – | – | >85% | – | –
19 | CCCCC/C=C\C/C=C\C/C=C\C/C=C\CCCC(=O)OCC1CCOC1 (centres undefined) | 100% | > 10 µM | 113 µM | – | > 5 µM | – | >85% | – | –
20 | CCCCC/C=C\C/C=C\C/C=C\C/C=C\CCCC(=O)NC(C)Cc1cccs1 (centres undefined) | 36% | > 1 µM | 15 µM | < 5 µM | > 1 µM | 22 µM | 66% | – | –
21 | CCCCC/C=C\C/C=C\C/C=C\C/C=C\CCCCNCc1ccoc1 | 57% | > 1 µM | 29 µM | > 5 µM | > 1 µM | – | >85% | – | –
22 | CCCCC/C=C\C/C=C\C/C=C\C/C=C\CCCC(=O)OC(C)c1ccco1 (centres undefined) | – | > 1 µM | > 120 µM | > 5 µM | > 1 µM | – | 70% | 45% | –
23 | CCCCC/C=C\C/C=C\C/C=C\C/C=C\CCCC(=O)O[C@H](C)c1ccco1 | – | > 5 µM | > 120 µM | > 5 µM | > 1 µM | – | 37% | 19% | –
24 | CCCCC/C=C\C/C=C\C/C=C\C/C=C\CCCC(=O)OCc1ccsc1 | 100% | > 5 µM | 84 µM | – | > 5 µM | – | >85% | – | –
25 | CCCCC/C=C\C/C=C\C/C=C\C/C=C\CCCC(=O)NCC1CCCO1 (centres undefined) | 47% | > 5 µM | 44 µM | – | > 5 µM | – | >85% | – | –
26 | CCCCC/C=C\C/C=C\C/C=C\C/C=C\CCCC(=O)NC(C)c1ccco1 (centres undefined) | 75% | > 5 µM | 36 µM | > 5 µM | > 5 µM | 21 µM | >85% | – | –
27 | CCCCC/C=C\C/C=C\C/C=C\C/C=C\CCCC(=O)NCc1cccn1C | – | – | – | – | – | – | >85% | – | –
28 | CCCCC/C=C\C/C=C\C/C=C\C/C=C\CCCC(=O)N(C)Cc1ccoc1 | – | > 1 µM | > 120 µM | – | > 1 µM | 111 µM | >85% | – | 24 µM
29 | CCCCC/C=C\C/C=C\C/C=C\C/C=C\CCCC(=O)OCc1ccoc1 | 100% | > 5 µM | 103 µM | – | > 5 µM | – | >85% | – | –
